In ChEMBL document CHEMBL3600326, “Discovery of potent α1L-adrenoceptor agonists: Design and synthesis of bicyclic derivatives” (Bioorg Med Chem Lett, 2015):

Assays:
CHO [1] = assay: Agonist activity at human alpha1L-adrenoceptor expressed in CHO cells co-expressing CRELD1alpha assessed as induction of calcium mobilization after 60 mins by fluorometric imaging plate reader assay relative to control noradrenaline; format: cell-based
In short: (§1)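 CHO cells (α1L-dominant) expressing human α1A-AR plus human CRELD1α were plated and grown overnight at 37°C under CO2. Cells were loaded with Calcium 5 indicator dye for 60 min at 37°C, then calcium influx was read by FLIPR. Activity is expressed as EC50 relative to the noradrenaline EC50.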

[2] = (§2) Agonist activity at human alpha1L-adrenoceptor expressed in CHO cells co-expressing CRELD1alpha assessed as induction of calcium mobilization after 60 mins by fluorometric imaging plate reader assay; format: cell-based; details: 1 h; in short: as §1
CHO [3] = assay: as §2; format: cell-based; in short: as §1
Rattus norvegicus = species: Rattus norvegicus; assay: Agonist activity at alpha1L-adrenoceptor in Wistar rat isolated bladder neck assessed as induction of muscle contraction
In short: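 Male Wistar rats anaesthetised with sodium pentobarbital (50 mg/kg) and killed. Bladder neck was isolated and cleaned in modified Krebs-Henseleit solution gassed with 95% O2/5% CO2. Strips were mounted in organ baths of the same solution at 37°C. Contraction was recorded across increasing doses, with noradrenaline as reference agonist.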

SMILES	Ratio (CHO [1])	other results
CC1(C)CCCc2c(CC3=NCCN3)cc(Cl)cc21	0.028	
CC(C)c1cc(Cl)cc2c1CCCC2C1=NCCN1 (stereo not given)	0.024	
CC1(C)CCc2c(CC3=NCCN3)cc(Cl)cc21	0.12	
NC[C@H](O)c1ccc(O)c(O)c1		EC50 [2]: 1020 nM
Cc1c(CC2=NCCN2)cccc1C(C)C		Activity (CHO [3]): 36%
CC(C)c1cc(Cl)cc2c1OCCC2C1=NCCN1 (stereo not given)	0.014	
Clc1cc(CC2=NCCN2)c2c(c1)C1(CCC2)CC1	0.025	
Clc1cc(CC2=NCCN2)c2c(c1)C1(CCO2)CC1	0.088	
Cc1c(CC2=NCCN2)cc(Cl)cc1C(C)C	0.043	
CC(C)c1cc(Cl)cc(CC2=NCCN2)c1	0.52	
CC(C)c1cc(Cl)cc2c1CCC2C1=NCCN1 (stereo not given)	0.08	
CC1CCCc2c(CC3=NCCN3)cc(Cl)cc21 (stereo not given)	0.063	
Cc1ccc(Cl)cc1CC1=NCCN1		Activity (CHO [3]): 0%
CC(C)c1cc(Cl)cc2c1NCCC2C1=NCCN1 (stereo not given)	0.0028	Activity (Rattus norvegicus): Dose-dependent effect
